Measured values reported in ChEMBL document CHEMBL1125210, “Benzylated 1,2,3-triazoles as anticoccidiostats” (J Med Chem, 1991).
Each block holds one compound with its values, some of them ahead of it.

Key:
Gallus gallus [1] = species on record: Gallus gallus; experiment: The compound was tested for anti-coccidial activity in chicken against Eimeria tenella (DP-761) measured at dose 45 (ppm in diet); format: functional
Method in brief: (§1)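 Test article mixed into the feed at the stated rates and given to 3-day-old chicks infected with […]. Each Eimeria species was inoculated separately. Activity was scored as percent suppression of oocyst output relative to infected, unmedicated controls. Toxicity was judged from average weight gain relative to uninfected controls.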

Gallus gallus [2] = species on record: Gallus gallus; experiment: The compound was tested for anti-coccidial activity in chicken against Eimeria acervulina (DP-761) measured at dose 60 (ppm in diet); format: functional
Gallus gallus [3] = species on record: Gallus gallus; experiment: The compound was tested for anti-coccidial activity in chicken against Eimeria necatrix (Aquet) measured at dose 60 (ppm in diet); format: functional
Gallus gallus [4] = species on record: Gallus gallus; experiment: The compound was tested for anti-coccidial activity in chicken against Eimeria brunetti (FS-103) measured at dose 60 (ppm in diet); format: functional
Gallus gallus [5] = species on record: Gallus gallus; experiment: The compound was tested for anti-coccidial activity in chicken against Eimeria brunetti (FS-103) measured at dose 7.5 (ppm in diet); format: functional
Gallus gallus [6] = species on record: Gallus gallus; experiment: The compound was tested for anti-coccidial activity in chicken against Eimeria acervulina (DP-761) measured at dose 45 (ppm in diet); format: functional
Gallus gallus [7] = species on record: Gallus gallus; experiment: The compound was tested for anti-coccidial activity in chicken against Eimeria acervulina (DP-761) measured at dose 15 (ppm in diet); format: functional
Gallus gallus [8] = species on record: Gallus gallus; experiment: The compound was tested for anti-coccidial activity in chicken against Eimeria praecox (DP-785) measured at dose 60 (ppm in diet); format: functional
Gallus gallus [9] = species on record: Gallus gallus; experiment: The compound was tested for anti-coccidial activity in chicken against Eimeria praecox (DP-785) measured at dose 15 (ppm in diet); format: functional
Gallus gallus [10] = species on record: Gallus gallus; experiment: The compound was tested for anti-coccidial activity in chicken against Eimeria necatrix (Aquet) measured at dose 7.5 (ppm in diet); format: functional
Gallus gallus [11] = species on record: Gallus gallus; experiment: The compound was tested for anti-coccidial activity in chicken against Eimeria acervulina (DP-761) measured at dose 7.5 (ppm in diet); format: functional
Gallus gallus [12] = species on record: Gallus gallus; experiment: The compound was tested for anti-coccidial activity in chicken against Eimeria maxima (DP-776) measured at dose 15 (ppm in diet); format: functional
Gallus gallus [13] = species on record: Gallus gallus; experiment: The compound was tested for anti-coccidial activity in chicken against Eimeria tenella (DP-761) measured at dose 15 (ppm in diet); format: functional; method in brief: as §1
Gallus gallus [14] = species on record: Gallus gallus; experiment: The compound was tested for anti-coccidial activity in chicken against Eimeria brunetti (FS-103) measured at dose 45 (ppm in diet); format: functional
Gallus gallus [15] = species on record: Gallus gallus; experiment: The compound was tested for anti-coccidial activity in chicken against Eimeria acervulina (DP-761) measured at dose 30 (ppm in diet); format: functional
Gallus gallus [16] = species on record: Gallus gallus; experiment: The compound was tested for anti-coccidial activity in chicken against Eimeria praecox (DP-785) measured at dose 30 (ppm in diet); format: functional
Gallus gallus [17] = species on record: Gallus gallus; experiment: The compound was tested for anti-coccidial activity in chicken against Eimeria tenella (DP-761) measured at dose 30 (ppm in diet); format: functional; method in brief: as §1
Eimeria acervulina = experiment: Anticoccidial activity in chicken against Eimeria acervulina.; format: functional; design: Reduction: concentration or dose not given beside the values
Method in brief: (§2)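 3-Day-old chicks infected separately with E. tenella or E. acervulina; test compound given mixed in the feed at the stated rates. Activity was scored as percent suppression of oocyst production versus infected, unmedicated controls. Toxicity was judged from average weight gain relative to uninfected controls.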

Gallus gallus [18] = species on record: Gallus gallus; experiment: The compound was tested for anti-coccidial activity in chicken against Eimeria necatrix (Aquet) measured at dose 45 (ppm in diet); format: functional
Gallus gallus [19] = species on record: Gallus gallus; experiment: The compound was tested for anti-coccidial activity in chicken against Eimeria tenella (DP-761) measured at dose 7.5 (ppm in diet); format: functional; method in brief: as §1
Gallus gallus [20] = species on record: Gallus gallus; experiment: The compound was tested for anti-coccidial activity in chicken against Eimeria tenella (DP-761) measured at dose 60 (ppm in diet); format: functional; method in brief: as §1
Gallus gallus [21] = species on record: Gallus gallus; experiment: The compound was tested for anti-coccidial activity in chicken against Eimeria maxima (DP-776) measured at dose 7.5 (ppm in diet); format: functional
Gallus gallus [22] = species on record: Gallus gallus; experiment: The compound was tested for anti-coccidial activity in chicken against Eimeria praecox (DP-785) measured at dose 45 (ppm in diet); format: functional
Gallus gallus [23] = species on record: Gallus gallus; experiment: The compound was tested for anti-coccidial activity in chicken against Eimeria necatrix (Aquet) measured at dose 15 (ppm in diet); format: functional
Gallus gallus [24] = species on record: Gallus gallus; experiment: The compound was tested for anti-coccidial activity in chicken against Eimeria brunetti (FS-103) measured at dose 15 (ppm in diet); format: functional
Gallus gallus [25] = species on record: Gallus gallus; experiment: The compound was tested for anti-coccidial activity in chicken against Eimeria brunetti (FS-103) measured at dose 30 (ppm in diet); format: functional
Eimeria tenella = experiment: Anticoccidial activity in chicken against E. tenella; format: functional; design: Reduction: concentration or dose not given beside the values; method in brief: as §2
Gallus gallus [26] = species on record: Gallus gallus; experiment: The compound was tested for anti-coccidial activity in chicken against Eimeria necatrix (Aquet) measured at dose 30 (ppm in diet); format: functional
Gallus gallus [27] = species on record: Gallus gallus; experiment: The compound was tested for anti-coccidial activity in chicken against Eimeria maxima (DP-776) measured at dose 60 (ppm in diet); format: functional
Gallus gallus [28] = species on record: Gallus gallus; experiment: The compound was tested for anti-coccidial activity in chicken against Eimeria maxima (DP-776) measured at dose 30 (ppm in diet); format: functional
Gallus gallus [29] = species on record: Gallus gallus; experiment: The compound was tested for anti-coccidial activity in chicken against Eimeria maxima (DP-776) measured at dose 45 (ppm in diet); format: functional
Gallus gallus [30] = species on record: Gallus gallus; experiment: The compound was tested for anti-coccidial activity in chicken against Eimeria praecox (DP-785) measured at dose 7.5 (ppm in diet); format: functional
Gallus gallus [31] = species on record: Gallus gallus; experiment: The compound was tested for anti-coccidial activity in chicken against Eimeria tenella; format: organism-based; conditions: in vivo; method in brief: as §1
Gallus gallus [32] = species on record: Gallus gallus; experiment: The compound was tested for anti-coccidial activity in chicken against Eimeria acervulina; format: organism-based; conditions: in vivo; method in brief: as §2
Gallus gallus [33] = species on record: Gallus gallus; experiment: The compound was tested for anti-coccidial activity in chicken against Eimeria acervulina (DP-761) measured at dose 121 (ppm in diet); format: functional
Gallus gallus [34] = species on record: Gallus gallus; experiment: The compound was tested for anti-coccidial activity in chicken against Eimeria tenella (DP-761) measured at dose 121 (ppm in diet); format: functional; method in brief: as §1
Gallus gallus [35] = species on record: Gallus gallus; experiment: The compound was tested for anti-coccidial activity in chicken against Eimeria praecox (DP-785) measured at dose 121 (ppm in diet); format: functional
Gallus gallus [36] = species on record: Gallus gallus; experiment: The compound was tested for anti-coccidial activity in chicken against Eimeria hagani (DP-786) measured at dose 121 (ppm in diet); format: functional
Gallus gallus [37] = species on record: Gallus gallus; experiment: The compound was tested for anti-coccidial activity in chicken against Eimeria maxima (DP-776) measured at dose 121 (ppm in diet); format: functional
Gallus gallus [38] = species on record: Gallus gallus; experiment: The compound was tested for anti-coccidial activity in chicken against Eimeria mitis (LS-84) measured at dose 121 (ppm in diet); format: functional
Gallus gallus [39] = species on record: Gallus gallus; experiment: The compound was tested for anti-coccidial activity in chicken against Eimeria brunetti (FS-103) measured at dose 121 (ppm in diet); format: functional

SMILES: NC(=O)c1nnn(Cc2cc(Cl)c(C(=O)c3ccc(Cl)cc3)c(Cl)c2)c1N [CARBOXYAMIDOTRIAZOLE]
Reduction (Gallus gallus [1]): 99.9%
Reduction (Gallus gallus [2]): 99.9%
Reduction (Gallus gallus [3]): 100%
Reduction (Gallus gallus [4]): 100%
Reduction (Gallus gallus [5]): 58%
Reduction (Gallus gallus [6]): 99.9%
Reduction (Gallus gallus [7]): 98%
Reduction (Gallus gallus [8]): 100%
Reduction (Gallus gallus [9]): 98%
Reduction (Gallus gallus [10]): 12%
Reduction (Gallus gallus [11]): 21%
Reduction (Gallus gallus [12]): 99.9%
Reduction (Gallus gallus [13]): 83%
Reduction (Gallus gallus [14]): 100%
Reduction (Gallus gallus [15]): 99.9%
Reduction (Gallus gallus [16]): 100%
Reduction (Gallus gallus [17]): 98%
Reduction (Eimeria acervulina): 90%
Reduction (Gallus gallus [18]): 100%
Reduction (Gallus gallus [19]): 60%
Reduction (Gallus gallus [20]): 99.9%
Reduction (Gallus gallus [21]): 99.9%
Reduction (Gallus gallus [22]): 100%
Reduction (Gallus gallus [23]): 88%
Reduction (Gallus gallus [24]): 95%
Reduction (Gallus gallus [25]): 100%
Reduction (Eimeria tenella): 80%
Reduction (Gallus gallus [26]): 100%
Reduction (Gallus gallus [27]): 99.9%
Reduction (Gallus gallus [28]): 99.9%
Reduction (Gallus gallus [29]): 99.9%
Reduction (Gallus gallus [30]): 72%

minimum effective dose (Gallus gallus [31]): > 500 ppm
minimum effective dose (Gallus gallus [32]): > 500 ppm
SMILES: NC(=O)c1c(N)nnn1Cc1cc(Cl)c(C(=O)c2ccc(Cl)cc2)c(Cl)c1

SMILES: CC[C@@]1([C@@H]2O[C@@H]([C@H]3O[C@@](O)(CO)[C@H](C)C[C@@H]3C)C[C@@H]2C)CC[C@H]([C@]2(C)CC[C@]3(C[C@H](O)[C@@H](C)[C@@H]([C@@H](C)[C@@H](OC)[C@H](C)C(=O)O)O3)O2)O1 [MONENSIN]
Reduction (Gallus gallus [33]): 4%
Reduction (Gallus gallus [34]): 100%
Reduction (Gallus gallus [35]): 19%
Reduction (Gallus gallus [36]): 19%
Reduction (Eimeria acervulina): 80%
Reduction (Eimeria tenella): 80%
Reduction (Gallus gallus [37]): 73%
Reduction (Gallus gallus [38]): 72%
Reduction (Gallus gallus [39]): 100%
